Screening data as filed in PubChem BioAssay.
Exocytosis inh – blocks lytic granule exocytosis | TALL-104 LAMP-1 surface exposure, flow cytometry; cells stimulated with thapsigargin and PMA | inhibition, % at 10 µM | 360,000 compounds, 0.66% hits | AID 651702;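 active = inhibition above about 55%, limit read from the data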
TbMetRS inhib – Trypanosoma brucei MetRS inhibition. purified T. brucei MetRS, ATP depletion, Kinase-Glo luminescence. 360,000 compounds, 0.4% hits. AID 624268. inhibition, % at 11.9 µM;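 active = inhibition above a per-plate cutoff of the control wells' mean inhibition plus 3 SD, cut at about 5.5% in these data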
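Assay system: T. brucei methionyl-tRNA synthetase, purified | Medium: HEPES buffer with MgCl2, KCl, DTT, spermine, BSA, pyrophosphatase | Compound: 11.9 µM single point | Incubation: 15 min enzyme-compound preincubation, 2 h reaction, 10 min detection, 25 °C | Measured by: Kinase-Glo luciferase luminescence reporting remaining unconsumed ATP | Measure: % inhibition normalized to control-well medians | Replication: Singlicate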
iPSC survival up – hiPSC single-cell survival enhancement. AID 602274. survival enhancement, % at 20 µM. 360,000 compounds, 0.044% hits. ATPlite luminescence; 100% = ROCK inhibitor wells, 0% = DMSO; in the data active = survival enhancement above about 18%;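 also: cells exposed to compounds for 16 hours before the ATP read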
ABCB6 inh 2 – human ABCB6 transporter inhibition | 360,000 compounds, 0.19% hits | fluorescence ratio to DMSO, % at 10 µM | AID 602162 | K562-ABCB6 porphyrin accumulation, flow cytometry, 1 h; hits give low values | Q9NP58;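 active = fluorescence ratio to DMSO below 75%, the collection mean minus 3 SD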;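 also: signal is porphyrin accumulated inside mitochondria; lower ratio means ABCB6 inhibition with less porphyrin fluorescence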
Target sequence (Q9NP58 whole entry, looked up): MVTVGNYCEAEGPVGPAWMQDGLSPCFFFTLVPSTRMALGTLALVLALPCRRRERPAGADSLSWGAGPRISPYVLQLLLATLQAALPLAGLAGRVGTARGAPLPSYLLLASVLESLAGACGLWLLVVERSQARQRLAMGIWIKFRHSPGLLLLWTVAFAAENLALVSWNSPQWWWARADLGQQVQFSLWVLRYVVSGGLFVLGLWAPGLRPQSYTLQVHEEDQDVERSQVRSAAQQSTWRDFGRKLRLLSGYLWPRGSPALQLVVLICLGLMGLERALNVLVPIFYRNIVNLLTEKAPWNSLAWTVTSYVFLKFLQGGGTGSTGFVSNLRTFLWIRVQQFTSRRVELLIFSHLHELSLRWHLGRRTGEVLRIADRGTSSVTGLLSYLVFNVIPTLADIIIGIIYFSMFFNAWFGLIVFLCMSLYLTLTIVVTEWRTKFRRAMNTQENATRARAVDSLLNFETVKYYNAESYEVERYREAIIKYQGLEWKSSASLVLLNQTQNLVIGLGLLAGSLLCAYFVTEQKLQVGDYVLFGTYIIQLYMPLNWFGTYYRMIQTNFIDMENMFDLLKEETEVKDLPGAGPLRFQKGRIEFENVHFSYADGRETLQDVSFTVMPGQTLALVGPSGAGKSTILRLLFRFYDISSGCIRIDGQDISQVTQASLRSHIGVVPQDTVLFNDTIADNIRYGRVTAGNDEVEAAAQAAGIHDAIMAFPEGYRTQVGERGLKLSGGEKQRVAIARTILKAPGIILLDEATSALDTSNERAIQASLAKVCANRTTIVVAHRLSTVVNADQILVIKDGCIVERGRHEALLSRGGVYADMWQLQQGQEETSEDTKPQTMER
MC4R antag cAMP – antagonists of human melanocortin 4 receptor (MC4R); AID 540295; 360,000 compounds, 0.48% hits; inhibition, % at 6.5 µM; MC4R-expressing cells, MTII-stimulated cAMP, LANCE TR-FRET; P32245;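 active = inhibition above its plate's cutoff, the mean of tested wells on that plate plus 3 SD, cut at about 29% in these data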
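Assay system: U2OS-MC4R stable cell line; Also added: Melanotan II; Technique: Eu-cAMP/anti-cAMP TR-FRET, emission 671 nm; Times: 30-min compound, 1-h challenge, 1-h detection, room temperature.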
MC4R barr agon – human MC4R agonism via beta-arrestin. P32245. U2OS MC4R beta-arrestin complementation, luminescence; percent of melanotan II response, DMSO zero. activation, % at 8.9 µM. 360,000 compounds, 0.98% hits. AID 540308;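 active = activation above a per-plate cutoff, the mean activation of sample wells on that plate plus 3 SD, cut at about 8% in these data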
cAMP nonselect – U2OS forskolin cAMP inhibition counter-screen | parental U2OS, LANCE TR-FRET | 1,600 compounds, 26% hits | AID 602193 | shares compounds with MC4R antag cAMP | inhibition, % at 6.5 µM;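 active = mean inhibition over triplicates above the low-control well mean plus 3 SD, set per campaign, cut at about 13% in these data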;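 also: signal is single emission at 671 nm which falls as cellular cAMP rises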
MC4R cAMP antag – human MC4R cAMP antagonism confirmation; MC4R-expressing cells, MTII-stimulated cAMP, TR-FRET; 1,600 compounds, 27% hits; shares compounds with MC4R antag cAMP; AID 602195; inhibition, % at 6.5 µM; in the data active = inhibition above about 29%
Of the large screens only hits and unclear results are named; the others gave an inactive call (follow-up assays come after a bar, where shown). This is a sample that favours compounds with a hit; in the whole collection about 2.6% have one here.

O=C(c1c(F)cccc1F)N1CCC(n2nnc3cc(C(F)(F)F)ccc32)CC1	MC4R antag cAMP 31 | cAMP nonselect inactive | MC4R cAMP antag inactive
O=C(CNC(=O)c1ccccc1)OCc1nc2ccccc2s1	MC4R antag cAMP 37 | cAMP nonselect 17 | MC4R cAMP antag inactive
Cc1ccc(-n2c(Cl)c(Cl)nc(Cl)c2=O)cc1	MC4R antag cAMP 46 | cAMP nonselect 57 | MC4R cAMP antag 55
C[C@H](NC(=O)c1[nH]cnc1C(=O)Nc1ccccc1F)c1ccccc1	none
COCCN(CCOC)S(=O)(=O)c1ccc(C(=O)Nc2ccc(S(=O)(=O)Nc3nccc(C)n3)cc2)cc1	MC4R antag cAMP 30 | cAMP nonselect inactive | MC4R cAMP antag inactive
O=C(CN1CCN(Cc2ccccc2F)C1=O)NC1CCCC1	MC4R antag cAMP 28.8 | cAMP nonselect inactive | MC4R cAMP antag inactive
COc1cccc(Nc2nc(-c3sc(NC(=O)c4ccco4)nc3C)cs2)c1	MC4R antag cAMP 34.6 | cAMP nonselect inactive | MC4R cAMP antag inactive
Cc1ccc(NC(=O)c2sc(Cl)nc2-c2ccccc2)cc1C	MC4R antag cAMP 43.5 | cAMP nonselect 15.7 | MC4R cAMP antag 45.9
CCOC(=O)c1c(C)[nH]c(C)c1C(=O)COC(=O)c1cc(OC)c(OC)cc1OC	MC4R antag cAMP 32 | cAMP nonselect inactive | MC4R cAMP antag inactive
CC1CCc2sc(C(=O)N(C)CC(=O)Nc3ccc(N4CCOCC4)cc3)cc2C1 (stereo unspecified)	none
CCOC(=O)c1cccc(NC(=O)/C=C/c2cccc([N+](=O)[O-])c2)c1	none
O=C(/C=C/c1cccc(Cl)c1)NNC(=O)c1ccncc1	none
Cc1ccc(-c2cc(C(=O)NCc3ccc4c(c3)OCO4)[nH]n2)c(O)c1C	none
CCOC(=O)/C=C/C(=O)Nc1cccc([N+](=O)[O-])c1	MC4R antag cAMP 34 | cAMP nonselect 26 | MC4R cAMP antag 60
COc1cc(C(=O)Nc2ccccc2C2COC(=O)C2=N)cc(OC)c1OC (stereo unspecified)	none
COc1ccc(/C=C2\SC(=S)N(CCC(=O)Nc3ccc(C(=O)O)cc3)C2=O)cc1	none
CCCSc1ccc(-c2nn(-c3ccccc3)cc2/C=C(/C#N)C(=O)NCCCOC)cc1	none
N#CC1(NC(=O)Cn2ncc(Cl)c(Cl)c2=O)CCCCC1	MC4R antag cAMP 35 | cAMP nonselect 25 | MC4R cAMP antag 37
CCn1c(SCc2nc3ccccc3c(=O)[nH]2)nnc1C(C)NC(=O)c1ccccc1F (stereo unspecified)	none
CC(=O)Nc1ccc(NC(=O)C(Cc2ccccc2)NC(=O)C2CCC(C)CC2)cc1 (stereo unspecified)	none
Cc1c(NC(=S)N/C(=N/S(=O)(=O)c2ccccc2)c2ccccc2)c(=O)n(-c2ccccc2)n1C	MC4R antag cAMP 29.6 | cAMP nonselect inactive | MC4R cAMP antag inactive
Cn1c(-c2ccccc2)n[nH]c1=S	MC4R antag cAMP 33 | cAMP nonselect inactive | MC4R cAMP antag inactive
CC(C)NC(=O)c1cc(-c2ccco2)nn1-c1ccc(Cl)cc1	none
COC(=O)CCC(C(=O)CN1C(=O)c2ccccc2C1=O)N1C(=O)c2ccccc2C1=O (stereo unspecified)	none
CCN(CC)C(=O)c1cccc(-c2csc(C(O)(c3ccccc3)C(F)(F)F)n2)c1 (stereo unspecified)	none
O=C(/C=C/c1ccccc1)NC(=S)Nc1ccccc1	none
COC(=O)C1CCN(C(=O)COC(=O)CNC(=O)c2ccc(Cl)cc2Cl)CC1	MC4R antag cAMP 34 | cAMP nonselect 14 | MC4R cAMP antag inactive
COc1ccc(Nc2nc(NCc3cccs3)nc3ccsc23)cc1OC	none
O=C(O)CN1C(=O)/C(=C\c2ccccc2OCc2ccc(Cl)cc2)SC1=S	none
CC1(C)C(=O)Nc2ccccc2N1C(=O)COC(=O)c1cccnc1	none
COc1ccc(NC(=O)COC(=O)Cc2ccc(Br)cc2)cc1	none
COc1ccc(OC)c(N(CC(=O)Nc2ccc3c(c2)OCCO3)S(C)(=O)=O)c1	none
CCSc1ncnc2c1oc1ccccc12	none
C=CC[C@@H](CC(=O)N(CCO)Cc1ccccc1)C(=O)N[C@H](COC(=O)[C@@H](CC=C)Cc1ccc(F)cc1)Cc1c[nH]c2ccccc12	MC4R antag cAMP 29.1 | cAMP nonselect inactive | MC4R cAMP antag inactive
COC(=O)c1ccccc1NC(=S)NC(=O)COc1ccc(C(C)C)cc1	none
CC1CCCCC1NC(=O)/C(C#N)=C/c1ccccc1F (stereo unspecified)	MC4R antag cAMP 35 | cAMP nonselect inactive | MC4R cAMP antag inactive
Cc1ccc(S(=O)(=O)N2CCC[C@H]2C(=O)OCC(=O)N2CCc3ccccc32)cc1	MC4R antag cAMP 31.4 | cAMP nonselect inactive | MC4R cAMP antag inactive
O=S(=O)(NC1CCc2ccccc21)c1ccccc1 (stereo unspecified)	none
Cc1ccc(N=C(NO)c2cnccc2C(F)(F)F)c(C)c1	MC4R antag cAMP 30.5 | cAMP nonselect inactive | MC4R cAMP antag inactive
Cc1ccc(C)c(NC(=O)CCC(=O)N/N=C/c2ccc3c(c2)OCO3)c1	MC4R antag cAMP 31.5 | cAMP nonselect inactive | MC4R cAMP antag inactive
O=C(O)c1cc(-c2cccs2)nc2ccc(Br)cc12	MC4R antag cAMP 111 | cAMP nonselect 98 | MC4R cAMP antag 153
COc1ccc(C(=O)Nc2ccc(S(=O)(=O)Nc3nccc(C)n3)cc2)cc1	none
Cc1noc(C)c1S(=O)(=O)Nc1ccc2c(c1)C(=O)N([C@H](C)CO)C[C@H](C)[C@H](CN(C)S(=O)(=O)c1ccc(Cl)cc1)OCCCC[C@@H](C)O2	none (no result: MC4R antag cAMP, MC4R barr agon)
CC1CCN(C(=O)Cn2cnc3c(cnn3C(C)(C)C)c2=O)CC1	MC4R antag cAMP 36 | cAMP nonselect inactive | MC4R cAMP antag inactive
CSCCC(NC(=O)c1ccc([N+](=O)[O-])cc1Cl)C(=O)OCC(=O)NC1CCCC(C)C1C (stereo unspecified)	MC4R antag cAMP 33 | cAMP nonselect 17 | MC4R cAMP antag 40
CC1CCC/C(=N\NS(=O)(=O)c2ccccc2)C1 (stereo unspecified)	MC4R antag cAMP 37.5 | cAMP nonselect inactive | MC4R cAMP antag inactive
COc1cc(/C=C2\C(=N)N3N=C(S(C)(=O)=O)SC3=NC2=O)ccc1OCCOc1ccc(C)cc1	MC4R antag cAMP 34 | cAMP nonselect inactive | MC4R cAMP antag inactive
